Measured values published in ChEMBL document CHEMBL6134899 (J Med Chem, 2025).
Activity calls are given as the source filed them. No cut-off for these calls is given here.

What was measured:
[1] = biological target: Sodium-dependent dopamine transporter (Homo sapiens) (UniProt Q01959); experiment: Inhibition of DAT receptor (unknown origin) at 100 nM
[2] = biological target: Sodium-dependent serotonin transporter (Homo sapiens) (UniProt P31645); experiment: Inhibition of SERT receptor (unknown origin) at 100 nM
Sequence of Sodium-dependent serotonin transporter (Homo sapiens) (P31645 whole entry, looked up): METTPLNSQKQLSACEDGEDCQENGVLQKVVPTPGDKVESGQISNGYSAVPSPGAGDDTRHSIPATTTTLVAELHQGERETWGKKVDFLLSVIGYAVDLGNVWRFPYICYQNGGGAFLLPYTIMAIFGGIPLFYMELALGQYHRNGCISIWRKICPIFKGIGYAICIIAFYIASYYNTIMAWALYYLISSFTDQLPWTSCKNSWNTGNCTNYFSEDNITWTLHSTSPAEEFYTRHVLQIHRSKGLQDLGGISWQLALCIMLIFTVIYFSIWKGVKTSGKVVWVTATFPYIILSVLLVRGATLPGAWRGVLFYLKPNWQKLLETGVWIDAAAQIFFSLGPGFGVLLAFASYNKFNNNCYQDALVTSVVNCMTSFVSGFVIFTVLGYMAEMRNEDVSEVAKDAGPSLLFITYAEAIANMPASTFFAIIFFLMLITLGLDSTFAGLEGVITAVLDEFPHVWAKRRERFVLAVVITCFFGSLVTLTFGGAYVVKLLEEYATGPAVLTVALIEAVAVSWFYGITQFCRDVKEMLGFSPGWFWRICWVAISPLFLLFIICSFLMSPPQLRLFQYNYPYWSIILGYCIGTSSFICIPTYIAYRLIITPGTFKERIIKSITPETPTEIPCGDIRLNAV

[3] = biological target: Sodium-dependent noradrenaline transporter (Homo sapiens) (UniProt P23975); details: dose 10-100 nM
Sequence of Sodium-dependent noradrenaline transporter (Homo sapiens) (P23975 whole entry): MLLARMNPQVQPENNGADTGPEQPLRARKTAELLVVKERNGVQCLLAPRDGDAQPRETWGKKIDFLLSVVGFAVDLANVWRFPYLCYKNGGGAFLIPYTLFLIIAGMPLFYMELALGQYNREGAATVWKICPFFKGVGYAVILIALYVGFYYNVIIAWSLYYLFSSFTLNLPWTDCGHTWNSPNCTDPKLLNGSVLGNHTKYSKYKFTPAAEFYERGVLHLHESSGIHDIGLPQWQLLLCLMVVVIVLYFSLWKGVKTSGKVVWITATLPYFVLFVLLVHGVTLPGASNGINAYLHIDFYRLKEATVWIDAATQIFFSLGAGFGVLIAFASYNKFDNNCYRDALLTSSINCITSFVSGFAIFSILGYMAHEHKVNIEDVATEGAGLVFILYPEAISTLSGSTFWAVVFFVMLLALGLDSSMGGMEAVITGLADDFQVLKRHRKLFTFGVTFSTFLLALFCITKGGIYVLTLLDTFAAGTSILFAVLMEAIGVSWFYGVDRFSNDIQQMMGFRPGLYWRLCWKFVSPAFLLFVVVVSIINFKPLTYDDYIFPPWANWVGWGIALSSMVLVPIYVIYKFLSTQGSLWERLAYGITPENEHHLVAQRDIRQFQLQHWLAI

[4] = biological target: Sodium-dependent dopamine transporter (Homo sapiens) (UniProt Q01959); experiment: Displacement of [3H]BTCP from recombinant human DAT receptor expressed in CHO cells at 10 uM incubated for 120 mins by scintillation counting method; format: cell-based
Procedure, shortened: (§1)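 Radioligand displacement run by a commercial provider, with test compound at 10 μM. Reported as mean ± SD of two independent measurements, each in duplicate.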

[5] = biological target: Sodium-dependent serotonin transporter (Homo sapiens) (UniProt P31645); experiment: Displacement of [3H]imipramine from recombinant human SERT receptor expressed in CHO cells at 10 uM incubated for 60 mins by scintillation counting method; format: cell-based; procedure, shortened: as §1
[6] = Drug accumulation in C57BL/6JRJ mouse brain at 5 mg/kg, iv followed by 1 week after washout period treated at 5 mg/kg, po followed by 1 week after washout period treated at 5 mg/kg, po measured after 30 mins; format: ADME, organism-based; details: in vivo, 168 h, time 1 weeks
Procedure, shortened: (§2)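 The same four C57BL/6JRJ mice (2 male, 2 female) first had i.v. and then oral PK runs, each followed by 1 week washout. They were then gavaged with 5 mg/kg in saline at 5 mL/kg. At 30 min they were decapitated under isoflurane, and blood and tissues were harvested. Tissue levels were quantified by LC-ESI-MS/MS and given as mean ± SD of four mice.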

[7] = Drug accumulation in C57BL/6JRJ mouse adrenal gland at 5 mg/kg, iv followed by 1 week after washout period treated at 5 mg/kg, po followed by 1 week after washout period treated at 5 mg/kg, po measured after 30 mins; format: ADME, organism-based; details: in vivo, 168 h, time 1 weeks; procedure, shortened: as §2
[8] = Acute toxicity in C57BL6/J mouse assessed as piloerection at 1.0 to 10 mg/kg, ip; format: organism-based; details: in vivo, dose 1-10 mg/kg
Procedure, shortened: (§3)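 Male mice, 12 weeks old, were handled for 10 days and rotarod-trained before dosing. Each received 1.0 or 10 mg/kg i.p. (n = 7) or vehicle, 0.5% DMSO (n = 6), at 1% body-weight volume. Animals were held 40 min in a separate cage, then observed during rotarod, light/dark box and rectal temperature tests for signs of toxicity. Sacrifice was 1 h post-dose.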

[9] = Acute toxicity in C57BL6/J mouse assessed as hunched posture at 1.0 to 10 mg/kg, ip; format: organism-based; details: in vivo, dose 1-10 mg/kg; procedure, shortened: as §3
[10] = Acute toxicity in C57BL6/J mouse assessed as convulsions at 1.0 to 10 mg/kg, ip; format: organism-based; details: in vivo, dose 1-10 mg/kg; procedure, shortened: as §3
[11] = Acute toxicity in C57BL6/J mouse assessed as gastrointestinal distress at 1.0 to 10 mg/kg, ip; format: organism-based; details: in vivo, dose 1-10 mg/kg; procedure, shortened: as §3
[12] = AUC in C57BL/6JRJ mouse at 5 mg/kg, iv measured up to 24 hrs; format: ADME, organism-based; details: in vivo
Procedure, shortened: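 C57BL/6JRJ mice, 8–9 weeks old (2 male, 2 female), received 5 mg/kg (dose based on free salt MW) in 0.9% saline at 5 mL/kg by tail-vein injection after tail warming. Tail-vein blood microsamples (<20 μL) were taken at 5, 15, 30 min and 1, 1.5, 2, 4, 8 and 24 h, quantified by MRM LC-ESI-MS/MS, and reported as mean ± SD of four mice.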

Sequence of Sodium-dependent dopamine transporter (Homo sapiens) (Q01959 whole entry): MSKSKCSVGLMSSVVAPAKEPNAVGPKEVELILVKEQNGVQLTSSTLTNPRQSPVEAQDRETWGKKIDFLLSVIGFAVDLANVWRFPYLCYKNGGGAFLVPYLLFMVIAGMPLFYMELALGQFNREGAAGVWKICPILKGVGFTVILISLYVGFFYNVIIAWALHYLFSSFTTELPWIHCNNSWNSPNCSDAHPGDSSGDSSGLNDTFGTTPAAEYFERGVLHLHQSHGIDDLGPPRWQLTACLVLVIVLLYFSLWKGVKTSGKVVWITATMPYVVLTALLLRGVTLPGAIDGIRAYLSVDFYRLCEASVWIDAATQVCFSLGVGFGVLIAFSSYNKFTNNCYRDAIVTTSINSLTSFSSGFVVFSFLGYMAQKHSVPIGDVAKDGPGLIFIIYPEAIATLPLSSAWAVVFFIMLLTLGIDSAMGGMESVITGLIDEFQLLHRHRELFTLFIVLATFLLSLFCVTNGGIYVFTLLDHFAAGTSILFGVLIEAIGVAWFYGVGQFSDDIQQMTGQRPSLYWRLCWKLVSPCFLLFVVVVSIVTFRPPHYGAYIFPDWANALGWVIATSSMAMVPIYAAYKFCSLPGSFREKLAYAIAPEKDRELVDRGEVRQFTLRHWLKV

SMILES	inhibition [1]	inhibition [2]	inhibition [3]	also measured
Clc1cccc(CN2CCCC[C@H]3NCC[C@H]32)c1Cl	Active	Active	Active	–
Clc1cc(Cl)cc(CN2CCCC[C@H]3NCC[C@H]32)c1	Active	Active	Active	–
c1ccc(CN2CCCC[C@H]3NCCC[C@H]32)cc1	–	–	–	Activity [4]: Active; Activity [5]: Active
c1ccc(CN2CCCC[C@@H]3NCCCC[C@H]32)cc1	–	–	–	Activity [4]: Active; Activity [5]: Active
Clc1ccc(CN2CCCC[C@H]3NCC[C@H]32)cc1	Active	Active	Active	–
Fc1cccc(CN2CCCC[C@H]3NCC[C@H]32)c1	Active	Active	Active	–
c1ccc(CN2CCCC[C@@H]3NCCC[C@H]32)cc1	–	–	–	Activity [4]: Active; Activity [5]: Active
Brc1cccc(CN2CCCC[C@H]3NCC[C@H]32)c1	Active	Active	Active	–
Clc1ccccc1CN1CCCC[C@H]2NCC[C@H]21	Active	Active	Active	–
c1ccc(CN2CCCC[C@H]3NCC[C@H]32)cc1	–	–	–	Drug uptake [6]: Active; Drug uptake [7]: Active; Activity [8]: Non-toxic; Activity [9]: Non-toxic; Activity [10]: Non-toxic; Activity [11]: Non-toxic; AUC [12]: 47948 ng·min/mL
Clc1cccc(CN2CCCC[C@H]3NCC[C@H]32)c1	Active	Active	Active	–
